These results are taken from ChEMBL document CHEMBL5143669, “Stapled peptides as scaffolds for developing radiotracers for intracellular targets: Preliminary evaluation of a radioiodinated MDM2-binding stapled peptide in the SJSA-1 osteosarcoma model” (Bioorg Med Chem Lett, 2022).

Data set [1] in a line: Biodistribution in Heart of athymic mouse xenografted with human SJSA-1 cells at 166.5 kBq, iv after 6 hrs by automated gamma counting method. The settings on record: in vivo. The data set is classed as ADME, organism-based. The method, boiled down: (§1)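 125I-labeled peptide (166.5 kBq in 100 μL) was injected via tail vein into athymic mice bearing flank SJSA-1 xenografts, n = 5 per time point. Tumors, blood and major organs were gamma-counted at 0.5, 2, 6 and 24 h post-injection. Values are %ID/g.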

Data set [2] can be described thus: Biodistribution in Blood of athymic mouse xenografted with human SJSA-1 cells at 166.5 kBq, iv after 30 mins by automated gamma counting method. The data set is classed as ADME, organism-based. The settings on record: in vivo, 0.5 h. Summed up:
as §1

The nature of data set [3]: Biodistribution in Urinary bladder of athymic mouse xenografted with human SJSA-1 cells at 166.5 kBq, iv after 24 hrs by automated gamma counting method. Type of data set: ADME, organism-based. The settings on record: in vivo. The method, boiled down: (§2)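 Athymic mice bearing flank SJSA-1 xenografts received 125I-SIB-labeled peptide (166.5 kBq, 100 μL) by tail vein; groups of five per time point. Tumor, blood and organs were taken at 0.5–24 h and counted by gamma counter; values expressed as %ID/g.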

The nature of data set [4]: Biodistribution in Heart of athymic mouse xenografted with human SJSA-1 cells at 166.5 kBq, iv after 24 hrs by automated gamma counting method. Type of data set: ADME, organism-based. The settings on record: in vivo. Summed up:
as §1

A short description of data set [5]: Biodistribution in Kidney of athymic mouse xenografted with human SJSA-1 cells at 166.5 kBq, iv after 6 hrs by automated gamma counting method. The data set is classed as ADME, organism-based. The settings on record: in vivo. The method, boiled down: as §1
Data set [6] is described as follows: Biodistribution in Tumor of athymic mouse xenografted with human SJSA-1 cells at 166.5 kBq, iv after 2 hrs by automated gamma counting method. The data set is classed as ADME, organism-based, Neoplasm. The settings on record: in vivo. Summed up: as §2
The nature of data set [7]: Stability in human serum assessed as intact peptide level at 37 degC incubated for 1 hr by RP-HPLC analysis. The data set is classed as ADME, cell-free. The settings on record: read-out: Drug uptake. Summed up:
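125I-labeled peptide was incubated in human serum at 37 °C for up to 72 h. Aliquots were run by RP-HPLC (RP-18 column, ethanol/0.05 M sodium acetate pH 5.5 gradient, 1 mL/min), and intact peptide was expressed as percentage of injected activity.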

Data set [8] can be described thus: Drug uptake in MDM2-amplified human SJSA-1 cells expressing wild type p53 at 5 to 50 uM incubated for 1 hr. Type of data set: ADME, cell-based. The settings on record: sjsa-1, 1 h, dose 5-50 µM. The method, boiled down: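 SJSA-1 cells (MDM2-amplified, wild-type p53) in 24-well plates were incubated 1 h with 125I-labeled peptide in serum-free RPMI-1640, with or without unlabeled parent peptide (5–50 μM) for blocking. They were then washed three times with PBS and lysed; retained activity was normalized to well protein (%/mg protein). Triplicates, mean ± SD.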

For the molecule `CC(=O)NC(CCCCNC(=O)c1cccc([125I])c1)C(=O)NCCCCCC(=O)N[C@H](C(=O)N[C@@H](CO)C(=O)N[C@@H](Cc1ccccc1)C(=O)N[C@@]1(C)CCCCCC/C=C/CCC[C@@](C)(C(=O)N[C@@H](CCC(=O)O)C(=O)N[C@@H](CC(N)=O)C(=O)N[C@@H](Cc2ccccc2)C(N)=O)NC(=O)[C@H](CC(C)C)NC(=O)[C@H](CC(C)C)NC(=O)[C@H](C)NC(=O)[C@H](Cc2c[nH]c3ccccc23)NC(=O)[C@H](Cc2ccc(O)cc2)NC(=O)[C@H](CCC(=O)O)NC1=O)[C@@H](C)O` (stereo partly drawn), the Drug uptake in data set [1] amounted to 2.14 % ID/g; in data set [2], 8.33 % ID/g; in data set [3], 0.29 % ID/g; in data set [4] it was 0.37 % ID/g; in data set [5] it was 2.5 % ID/g; in data set [6] it was 2.19 % ID/g. The Drug uptake in data set [8] turned out to be 12.4%. The remaining at 1 h in data set [7] was 98.2%.
